Test results: article PMC9519467 (Bioactive Materials, 2022)

How the values were obtained:
4T1 tumor-bearing mice [1] = assay: Tumor retention after intratumoral injection; format: in vivo, BALB/c mice; settings: observed 6–120 h
How it was run: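 4T1 flank tumors were raised in female BALB/c mice, and test compound or free P18 solution (10 μL) was injected into the tumor. Fluorescence was imaged by IVIS under isoflurane at 6, 12, 24, 48, 72, 96 and 120 h, and tumor intensity was quantified. In a separate pair of groups, the MMP-2 inhibitor Ilomastat (8 mg/kg) was injected into the tumor 15 min before the test compound, compared with no inhibitor. Tumor fluorescence was imaged at serial time points.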

4T1 tumor-bearing mice [2] = assay: In vivo biodistribution after tail vein injection; parameters: species or system BALB/c mice; settings: 1–24 h
How it was run: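 Female BALB/c mice (4–6 weeks, 18–20 g) received 5 × 10^5 4T1 cells subcutaneously in the right flank and were grouped once tumors reached about 100 mm3. Test compound (100 μL, 2.845 mg/mL in PBS) was injected into the tail vein; free P18 in 10% DMSO/PBS served as comparator. P18 fluorescence was imaged by IVIS under isoflurane at 1, 3, 6, 9, 12 and 24 h. Mean tumor-site intensity was computed, and excised organs and tumor were imaged at 24 h.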

4T1 tumor-bearing mice [3] = assay: In vivo photothermal effect; parameters: species or system BALB/c mice; settings: 6 h after tail vein injection, 660 nm, 0.5 W/cm^2, 6 min
How it was run: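 The 4T1 model was female BALB/c mice with subcutaneous flank tumors, in two groups. One group got test compound i.v. (100 μL, 2.845 mg/mL in PBS); the comparator group got free P18 solution (100 μL) under the same conditions. Infrared thermal camera images and tumor temperature curves were recorded during irradiation.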

course of tumor fluorescence intensity post i.t. injection (4T1 tumor-bearing mice [1]): decreased gradually until 120 h
fluorescence signal at the tumor site (4T1 tumor-bearing mice [2]): barely detectable
Substance: Purpurin 18 [P18]
temperature of the tumor under laser irradiation (4T1 tumor-bearing mice [3]): 41 °C
